The source made the active and inactive calls.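 The calls were made as follows: active = IC50 at or below 1 µM; inactive = the rest.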
Biological target: Protein-arginine deiminase type-4 (Homo sapiens) (UniProt Q9UM07)
Test: PAD4 enzyme inhibition potency, late-stage follow-up, biochemical, BAEE substrate, citrulline absorbance, 8-point 0-10 µM (AID 588420)
Conditions: recombinant PAD4, BAEE citrulline colorimetric absorbance
Outline: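 Assay system: recombinant PAD4 enzyme. Quantity: 0.2 µM PAD4. Probe or stimulus: 10 mM BAEE. Incubation: 15 min preincubation plus 15 min reaction at 37 °C. Measured by: colorimetric citrulline absorbance at 540 nm. Repeats: duplicates.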

Sequence of Protein-arginine deiminase type-4 (Homo sapiens) (Q9UM07 whole entry, looked up): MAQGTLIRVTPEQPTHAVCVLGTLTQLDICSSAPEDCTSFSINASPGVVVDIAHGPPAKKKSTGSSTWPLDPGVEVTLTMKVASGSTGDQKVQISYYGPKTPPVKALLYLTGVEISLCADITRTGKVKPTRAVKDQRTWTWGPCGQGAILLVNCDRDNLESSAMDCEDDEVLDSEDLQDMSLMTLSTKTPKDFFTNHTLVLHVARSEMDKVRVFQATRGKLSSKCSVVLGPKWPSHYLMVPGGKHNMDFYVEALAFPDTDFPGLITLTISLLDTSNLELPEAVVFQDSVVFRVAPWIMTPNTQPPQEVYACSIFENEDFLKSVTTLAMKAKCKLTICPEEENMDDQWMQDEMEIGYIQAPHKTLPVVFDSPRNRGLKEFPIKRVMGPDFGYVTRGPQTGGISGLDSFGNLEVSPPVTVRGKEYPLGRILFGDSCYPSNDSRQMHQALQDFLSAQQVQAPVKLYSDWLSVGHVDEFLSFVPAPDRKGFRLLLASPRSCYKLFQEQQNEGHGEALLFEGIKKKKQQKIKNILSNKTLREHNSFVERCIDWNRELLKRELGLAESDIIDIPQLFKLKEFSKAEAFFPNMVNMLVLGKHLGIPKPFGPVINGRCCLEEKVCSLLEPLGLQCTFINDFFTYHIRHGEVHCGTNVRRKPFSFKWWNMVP

With `COC1=CC(=O)c2nc(C#N)ccc2C1=O` the IC50 was “inactive”.

Source: PubChem BioAssay AID588420 (The Scripps Research Institute Molecular Screening Center, 2011)
